Drawing on ChEMBL document CHEMBL5120742, “Multi-target weapons: diaryl-pyrazoline thiazolidinediones simultaneously targeting VEGFR-2 and HDAC cancer hallmarks” (RSC Med Chem, 2021), this text covers IC50, Activity and inhibition for 17 compounds.

Structures are written as SMILES.

Data set [1] can be described thus: Cytotoxicity against HUVEC cells assessed as reduction in cell viability after 96 hrs by MTT assay. The conditions noted are these: human. (In general: Tetrazolium dyes change colour on reduction, which living cells bring about.)
Data set [2] concerns the target T1, Histone deacetylase 4 (Homo sapiens, UniProt P56524). The data set can be described thus: Inhibition of recombinant human N-terminal His6-SUMO-tagged C-terminal SII-tagged HDAC4 expressed in Escherichia coli (BL21) DE3 pLysS cells assessed as residual activity at 50 uM using BocLys(trifluoroacetyl)-AMC as substrate incubated for 30 mins by fluorescence assay relative to control. The essentials:
(§1)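 Catalytic-domain HDAC4 (His6-SUMO/SII-tagged) and full-length codon-optimized human HDAC8 were expressed in E. coli BL21 DE3 pLysS from pET14b. Both were assayed in a two-step fluorogenic format with Boc-Lys(trifluoroacetyl)-AMC, followed by trypsin development. Compounds were screened first at 50 µM for residual activity.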

Data set [3] concerns the target T1, Histone deacetylase 4. The experiment in a line: Inhibition of recombinant human N-terminal His6-SUMO-tagged C-terminal SII-tagged HDAC4 expressed in Escherichia coli (BL21) DE3 pLysS cells using BocLys(trifluoroacetyl)-AMC as substrate incubated for 30 mins by fluorescence assay. The essentials:
as §1

Data set [4] concerns the target Vascular endothelial growth factor receptor 2 (Homo sapiens, UniProt P35968). The experiment in a line: Inhibition of human VEGFR2 in HUVEC cells assessed as reduction in VEGFR2 phosphorylation at 10 uM incubated for 30 mins by anti-phospho VEGF Tyr 1175 antibody based assay relative to control. It is filed as cell-based. The essentials:
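HUVECs were seeded at 4000–5000 per well in DMEM with 10% FCS for 12 h, then held 24 h in serum. Compound (10 µM) was added with serum for 30 min at 37 °C. Cells were fixed in 4% formaldehyde and probed with anti-phospho-VEGFR Tyr1175 (1:1000), then an HRP secondary (1:5000). TMB signal was stopped with 2N H2SO4 and read at 450 nm. Percent inhibition is normalized to control.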

A further data set has as its target T2, Histone deacetylase 8 (Homo sapiens, UniProt Q9BY41).
T2 sequence (Q9BY41 whole entry): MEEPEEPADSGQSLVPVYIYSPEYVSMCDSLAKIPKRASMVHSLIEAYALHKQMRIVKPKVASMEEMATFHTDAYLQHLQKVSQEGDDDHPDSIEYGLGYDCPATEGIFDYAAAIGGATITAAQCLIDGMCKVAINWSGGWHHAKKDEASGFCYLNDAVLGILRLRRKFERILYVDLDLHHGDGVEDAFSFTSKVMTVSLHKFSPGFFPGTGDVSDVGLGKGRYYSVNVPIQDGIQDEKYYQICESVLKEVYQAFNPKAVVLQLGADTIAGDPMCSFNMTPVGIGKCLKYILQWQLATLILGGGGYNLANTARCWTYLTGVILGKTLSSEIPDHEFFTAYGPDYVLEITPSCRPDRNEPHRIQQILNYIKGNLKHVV
The data set can be described thus: Inhibition of recombinant human N-terminal His6-SUMO-tagged C-terminal SII-tagged HDAC8 expressed in Escherichia coli (BL21) DE3 pLysS cells using BocLys(trifluoroacetyl)-AMC as substrate incubated for 30 mins by fluorescence assay. The essentials:
as §1

For data set [5], the target named is T3, Histone deacetylase 8 (Homo sapiens) (UniProt Q9BY41).
T3 sequence (whole entry): T2 sequence (Q9BY41 whole entry)
The data set can be described thus: Inhibition of recombinant human N-terminal His6-SUMO-tagged C-terminal SII-tagged HDAC8 expressed in Escherichia coli (BL21) DE3 pLysS cells assessed as residual activity at 50 uM using BocLys(trifluoroacetyl)-AMC as substrate incubated for 30 mins by fluorescence assay relative to control. The method, boiled down: as §1

For another data set, the system named is K562. The experiment in a line: Antiproliferative activity against human K562 cells assessed as reduction in cell viability after 48 hrs by MTT assay. It is filed as functional, cell-based. As to conditions: K562, 48 h. The essentials: (§2)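 MCF-7, K562, A549 and HT-29 lines were seeded in 96-well plates and kept overnight at 37 °C, 5% CO2, 95% humidity. They were then exposed to six concentrations (100 to 2.5) for 48 h. After PBS washes, MTT was added for 4 h at 37 °C and formazan was dissolved in DMSO. Absorbance was read at 570 nm. Survival is mean OD of treated wells over the negative control, and IC50 was derived from that.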

The subject of another data set is HT-29. The data set can be described thus: Antiproliferative activity against human HT-29 cells assessed as reduction in cell viability after 48 hrs by MTT assay. It is filed as functional, cell-based. The conditions noted are these: HT-29, 48 h. The method, boiled down:
as §2

T1 sequence (P56524 whole entry): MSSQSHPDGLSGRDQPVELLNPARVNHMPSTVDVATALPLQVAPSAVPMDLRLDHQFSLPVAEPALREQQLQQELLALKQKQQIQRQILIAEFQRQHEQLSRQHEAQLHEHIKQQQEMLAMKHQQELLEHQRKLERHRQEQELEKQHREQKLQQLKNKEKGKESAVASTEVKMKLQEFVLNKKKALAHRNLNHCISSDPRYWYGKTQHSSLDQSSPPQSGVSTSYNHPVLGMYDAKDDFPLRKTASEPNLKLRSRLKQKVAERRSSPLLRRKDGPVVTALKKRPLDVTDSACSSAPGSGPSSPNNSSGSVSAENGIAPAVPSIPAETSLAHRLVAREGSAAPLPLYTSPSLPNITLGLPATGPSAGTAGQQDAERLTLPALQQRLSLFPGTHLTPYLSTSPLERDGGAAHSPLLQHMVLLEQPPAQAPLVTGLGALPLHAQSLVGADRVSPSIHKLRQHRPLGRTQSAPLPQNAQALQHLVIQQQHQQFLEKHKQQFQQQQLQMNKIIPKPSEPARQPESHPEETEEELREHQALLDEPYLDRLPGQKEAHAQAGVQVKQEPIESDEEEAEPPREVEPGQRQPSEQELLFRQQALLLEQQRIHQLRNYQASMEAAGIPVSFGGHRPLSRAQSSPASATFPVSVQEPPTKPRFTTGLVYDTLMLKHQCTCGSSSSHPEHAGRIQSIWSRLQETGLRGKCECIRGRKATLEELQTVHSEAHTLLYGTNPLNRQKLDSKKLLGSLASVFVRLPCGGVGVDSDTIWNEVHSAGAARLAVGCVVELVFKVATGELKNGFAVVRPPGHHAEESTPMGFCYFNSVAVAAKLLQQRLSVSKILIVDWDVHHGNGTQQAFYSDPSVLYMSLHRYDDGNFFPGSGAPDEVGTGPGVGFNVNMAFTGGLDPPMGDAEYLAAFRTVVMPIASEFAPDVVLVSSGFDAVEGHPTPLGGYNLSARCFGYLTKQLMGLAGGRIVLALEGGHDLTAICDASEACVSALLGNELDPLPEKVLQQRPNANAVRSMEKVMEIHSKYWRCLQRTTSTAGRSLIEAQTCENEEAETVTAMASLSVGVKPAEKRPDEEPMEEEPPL
Vascular endothelial growth factor receptor 2, sequence (P35968 whole entry): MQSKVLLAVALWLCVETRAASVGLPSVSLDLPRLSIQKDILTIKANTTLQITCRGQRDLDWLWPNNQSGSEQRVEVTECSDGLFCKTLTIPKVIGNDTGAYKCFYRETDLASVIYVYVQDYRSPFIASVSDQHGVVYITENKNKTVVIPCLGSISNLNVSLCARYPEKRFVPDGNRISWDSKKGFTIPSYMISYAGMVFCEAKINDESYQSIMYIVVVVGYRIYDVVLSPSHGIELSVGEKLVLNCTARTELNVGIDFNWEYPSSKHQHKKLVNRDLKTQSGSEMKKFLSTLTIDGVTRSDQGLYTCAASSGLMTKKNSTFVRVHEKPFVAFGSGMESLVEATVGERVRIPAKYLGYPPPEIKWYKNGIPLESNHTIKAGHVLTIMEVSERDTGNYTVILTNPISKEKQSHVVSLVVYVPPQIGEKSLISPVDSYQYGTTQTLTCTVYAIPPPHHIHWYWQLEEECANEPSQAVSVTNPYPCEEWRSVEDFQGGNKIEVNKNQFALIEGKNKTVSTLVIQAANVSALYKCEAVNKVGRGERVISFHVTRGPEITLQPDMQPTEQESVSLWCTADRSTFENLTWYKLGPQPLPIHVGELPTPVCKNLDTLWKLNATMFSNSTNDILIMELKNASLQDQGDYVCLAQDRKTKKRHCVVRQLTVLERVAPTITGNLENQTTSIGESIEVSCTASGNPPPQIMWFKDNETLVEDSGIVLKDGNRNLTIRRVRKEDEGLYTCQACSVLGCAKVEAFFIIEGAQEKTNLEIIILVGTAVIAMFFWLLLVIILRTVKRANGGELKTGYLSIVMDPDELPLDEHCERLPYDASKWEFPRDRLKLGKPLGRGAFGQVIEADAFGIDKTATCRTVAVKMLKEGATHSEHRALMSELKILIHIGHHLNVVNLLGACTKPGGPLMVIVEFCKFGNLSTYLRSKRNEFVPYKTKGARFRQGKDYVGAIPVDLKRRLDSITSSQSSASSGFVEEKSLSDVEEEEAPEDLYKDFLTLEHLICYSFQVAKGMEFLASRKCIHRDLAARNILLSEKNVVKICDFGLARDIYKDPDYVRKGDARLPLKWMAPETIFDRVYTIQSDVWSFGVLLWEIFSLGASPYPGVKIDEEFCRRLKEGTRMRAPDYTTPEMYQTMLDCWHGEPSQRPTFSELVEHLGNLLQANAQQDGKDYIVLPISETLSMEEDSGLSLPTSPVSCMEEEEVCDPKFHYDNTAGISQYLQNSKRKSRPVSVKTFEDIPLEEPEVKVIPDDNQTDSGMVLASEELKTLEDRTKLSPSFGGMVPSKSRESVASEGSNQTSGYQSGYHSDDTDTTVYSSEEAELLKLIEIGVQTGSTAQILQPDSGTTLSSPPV

As usually defined, the IC50 is the concentration at which inhibition is half-maximal. In general, inhibition refers to the share of the control response that was lost under treatment. As to `O=C1NC(=O)/C(=C\c2ccc(OCC(=O)N3N=C(c4ccc(F)cc4)CC3c3ccc(C(F)(F)F)cc3)cc2)S1` (centres undefined), in data set [1], the IC50 at 96 h is 6000 nM. Moreover, the Activity at Histone deacetylase 4 [2] was determined as 9.2%; in data set [5] it was 81%. Besides, the IC50 on Histone deacetylase 4 [3] is 1300 nM; at Histone deacetylase 8, greater than 50000 nM. Moreover, the inhibition in data set [4] was found to be 48.7%.

With `O=C1NC(=O)/C(=C\c2ccc(OCC(=O)N3N=C(c4ccccc4)CC3c3ccccc3)cc2)S1` (centres undefined), the Activity turned out to be 11% on Histone deacetylase 4 [2] and 39% in data set [5]. The IC50 at Histone deacetylase 4 [3] came out at 1600 nM; at Histone deacetylase 8 it was 20000 nM.

Regarding `Cc1ccc(C2CC(c3ccccc3)=NN2C(=O)COc2ccc(/C=C3/SC(=O)NC3=O)cc2)cc1` (centres undefined), the Activity at Histone deacetylase 4 [2] amounted to 4.6%; in data set [5] it was 36%. Besides, the IC50 at Histone deacetylase 4 [3] stood at 1200 nM; at Histone deacetylase 8 it was 31000 nM.

For the compound `O=C1NC(=O)/C(=C\c2ccc(OCC(=O)N3N=C(c4ccccc4)CC3c3ccc(F)cc3F)cc2)S1` (centres undefined), the Activity at Histone deacetylase 4 [2] turned out to be 17%; in data set [5] it was 33%. Moreover, the IC50 at Histone deacetylase 4 [3] was determined as 2200 nM; at Histone deacetylase 8 it was 34000 nM.

As to `O=C1NC(=O)/C(=C\c2ccc(OCC(=O)N3N=C(c4ccc(F)cc4F)CC3c3ccco3)cc2)S1` (centres undefined), the Activity is 22% at Histone deacetylase 4 [2] and 100% in data set [5]. The IC50 was 15000 nM at Histone deacetylase 4 [3] and greater than 50000 nM on Histone deacetylase 8.

`Cc1ccc(C2CC(c3ccc(F)cc3)=NN2C(=O)COc2ccc(/C=C3/SC(=O)NC3=O)cc2)cc1` (centres undefined): the results for the Activity (at Histone deacetylase 4 [2]; in data set [5]) were 10% and 81%, respectively. For the same compound, the IC50 on Histone deacetylase 4 [3] was 1800 nM; on Histone deacetylase 8 it was greater than 50000 nM.

On to `O=C1NC(=O)/C(=C\c2ccc(OCC(=O)N3N=C(c4ccccc4)CC3c3ccccc3Cl)cc2)S1` (centres undefined), for which, in data set [1], the IC50 at 96 h turned out to be 2000 nM. For the same compound, the Activity at Histone deacetylase 4 [2] was 14%; in data set [5], 27%. For the same compound, the IC50 on Histone deacetylase 4 [3] was determined as 1200 nM; on Histone deacetylase 8, 29000 nM. Also, the inhibition in data set [4] stood at 49%.

Regarding `CC(=O)O[C@H]1C(=O)[C@@]2(C)[C@H]([C@H](OC(=O)c3ccccc3)[C@]3(O)C[C@H](OC(=O)[C@H](O)[C@@H](NC(=O)c4ccccc4)c4ccccc4)C(C)=C1C3(C)C)[C@]1(OC(C)=O)CO[C@@H]1C[C@@H]2O` [PACLITAXEL], the IC50 in the data set with K562 was found to be 290 nM; in the data set on HT-29 it was 280 nM.

For the compound `O=C1NC(=O)/C(=C\c2ccc(OCC(=O)N3N=C(c4ccc(F)cc4)CC3c3ccc(F)cc3)cc2)S1` (centres undefined), the IC50 at 96 h in data set [1] is greater than 10000 nM. Besides, the Activity is 3.3% at Histone deacetylase 4 [2] and 61% in data set [5]. For the same compound, the IC50 on Histone deacetylase 4 [3] is 1400 nM; on Histone deacetylase 8, greater than 50000 nM.

With `Cc1ccc(C2CC(c3ccc(F)cc3F)=NN2C(=O)COc2ccc(/C=C3/SC(=O)NC3=O)cc2)cc1` (centres undefined), the IC50 at 96 h in data set [1] was greater than 10000 nM. The Activity is 9.4% on Histone deacetylase 4 [2] and 69% in data set [5]. The values for the IC50 at Histone deacetylase 4 [3] and on Histone deacetylase 8 were 1500 nM and greater than 50000 nM, respectively.

For `O=C1NC(=O)/C(=C\c2ccc(OCC(=O)N3N=C(c4ccccc4)CC3c3ccc(Br)cc3)cc2)S1` (centres undefined), the Activity stood at 7% at Histone deacetylase 4 [2] and 21% in data set [5]. The IC50 at Histone deacetylase 4 [3] came out at 1200 nM; on Histone deacetylase 8, 35000 nM.

Consider `O=C1NC(=O)/C(=C\c2ccc(OCC(=O)N3N=C(c4ccc(F)cc4)CC3c3ccc(F)cc3F)cc2)S1` (centres undefined), for which the Activity at Histone deacetylase 4 [2] was 10%; in data set [5], 63%. The IC50 at Histone deacetylase 4 [3] was 1600 nM; at Histone deacetylase 8, greater than 50000 nM.

Turning to `O=C1NC(=O)/C(=C\c2ccc(OCC(=O)N3N=C(c4ccccc4)CC3c3ccc(F)cc3)cc2)S1` (centres undefined), the values for the Activity (on Histone deacetylase 4 [2]; in data set [5]) were 2.5% and 26%, respectively. Moreover, the IC50 was 1700 nM on Histone deacetylase 4 [3] and 26000 nM at Histone deacetylase 8.

`O=C1NC(=O)/C(=C\c2ccc(OCC(=O)N3N=C(c4ccc(F)cc4)CC3c3ccccc3)cc2)S1` (centres undefined): in data set [1], the IC50 at 96 h is greater than 10000 nM. Further, the Activity was 10% at Histone deacetylase 4 [2] and 58% in data set [5]. Moreover, the values for the IC50 at Histone deacetylase 4 [3] and at Histone deacetylase 8 were 4200 nM and greater than 50000 nM, respectively.

`O=C1NC(=O)/C(=C\c2ccc(OCC(=O)N3N=C(c4ccccc4)CC3c3ccc(C(F)(F)F)cc3)cc2)S1` (centres undefined): the IC50 at 96 h in data set [1] was greater than 10000 nM. Besides, the Activity amounted to 12% at Histone deacetylase 4 [2] and 8.2% in data set [5]. The IC50 came to 1000 nM at Histone deacetylase 4 [3] and 16000 nM at Histone deacetylase 8.

Turning to `O=C1NC(=O)/C(=C\c2ccc(OCC(=O)N3N=C(c4ccc(F)cc4)CC3c3ccccc3Cl)cc2)S1` (centres undefined), the Activity on Histone deacetylase 4 [2] was 3.3%; in data set [5] it was 28%. Also, the IC50 is 1100 nM on Histone deacetylase 4 [3] and greater than 50000 nM on Histone deacetylase 8.

Take `O=C1NC(=O)/C(=C\c2ccc(OCC(=O)N3N=C(c4ccc(F)cc4F)CC3c3ccc(F)cc3)cc2)S1` (centres undefined): the Activity at Histone deacetylase 4 [2] amounted to 10%; in data set [5] it was 69%. Besides, the values for the IC50 at Histone deacetylase 4 [3] and at Histone deacetylase 8 were 1500 nM and greater than 50000 nM, respectively.
